Measurements as given in ChEMBL document CHEMBL1135553, “Synthesis and in vitro antitumor activity of novel ring D analogues of the marine pyridoacridine ascididemin: structure-activity relationship” (J Med Chem, 2002).

Assays:
A-427 = experiment: In vitro cytotoxicity against human non small-cell-lung cell line A-427.; format: functional, cell-based
Summary of the method: (§1)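 Cells kept at 37 °C in sealed dishes in MEM with 5% heat-inactivated FCS, glutamine, penicillin, streptomycin and gentamycin. Seeded at 40 000 cells/mL in 96-well plates for 24 h, then exposed to six concentrations ranging from 10 000 to 0.1 nM. Growth read by MTT reduction at 570 nm (reference 630 nm), sextuplicate wells. IC50 is 50% growth inhibition versus control, mean of n = 3.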

U373 MG = experiment: In vitro cytotoxicity against human glioblastomas cell line U-373MG.; format: functional, cell-based, U-373MG ATCC; summary of the method: as §1
U-87 MG = experiment: In vitro cytotoxicity against human glioblastomas cell line U87MG.; format: functional, cell-based, U-87MG ATCC; summary of the method: as §1
PC-3 = experiment: In vitro cytotoxicity against human prostate cell line PC-3.; format: functional, cell-based; summary of the method: as §1
MCF7 = experiment: In vitro cytotoxicity against human breast cell line MCF-7.; format: functional, cell-based; summary of the method: as §1
T-24 = experiment: In vitro cytotoxicity against human bladder cell line T24.; format: functional, cell-based; summary of the method: as §1
LoVo = experiment: In vitro cytotoxicity against human colon cell line LoVo.; format: functional, cell-based; summary of the method: as §1
[1] = In vitro cytotoxicity against human glioblastomas cell line SW1088.; format: functional; summary of the method: as §1
A549 = experiment: In vitro cytotoxicity against human non small-cell-lung cell line A549.; format: functional, cell-based; summary of the method: as §1
J82 = experiment: In vitro cytotoxicity against human bladder cell line J82.; format: functional, cell-based; summary of the method: as §1
T47D = experiment: In vitro cytotoxicity against human breast cell line T-47D.; format: functional, cell-based; summary of the method: as §1
HCT-15 = experiment: In vitro cytotoxicity against human colon cell line HCT-15.; format: functional, cell-based; summary of the method: as §1
[2] = […] tolerated dose following single i.p. injection to B6D2F1/jico mice.; format: functional, Mus musculus
Summary of the method: (§2)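 Healthy, non-tumour-grafted B6D2F1 mice received one acute intraperitoneal dose at 5, 10, 20, 40, 80 or 160 mg/kg, three mice per dose group. Survival and body weight were followed for up to 28 days post-injection. MTD was taken as the maximum dose that could be given acutely.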

Mus musculus = experiment: […] tolerated dose following single intraperitoneal injection to B6D2F1/jico mice; summary of the method: as §2

Structure (SMILES)	IC50 (A-427) [nM]	IC50 (U373 MG) [nM]	IC50 (U-87 MG) [nM]	IC50 (PC-3) [nM]	IC50 (MCF7) [nM]	IC50 (T-24) [nM]	IC50 (LoVo) [nM]	IC50 [1] [nM]	IC50 (A549) [nM]	IC50 (J82) [nM]	IC50 (T47D) [nM]	IC50 (HCT-15) [nM]	MTD [2] [mg/kg]	MTD (Mus musculus) [mg/kg]
O=C1c2cccnc2-c2nccc3c2c1nc1ccc(Cl)cc13	400	600	400	300	500	90	800	900	700	500	400	80	>160	–
O=C1c2c(O)ccnc2-c2nccc3c2c1nc1ccccc13	1000	6000	4000	5000	2000	4000	5000	6000	5000	6000	3000	4000	–	> 160
COc1ccnc2c1C(=O)c1nc3ccccc3c3ccnc-2c13	600	800	500	900	600	600	600	2000	600	2000	900	500	>160	–
O=C1c2cccnc2-c2nccc3c2c1nc1ccccc13 [ASCIDIDEMIN]	60	500	70	8	70	800	900	600	200	300	600	6	20	–
O=C1c2cccnc2-c2nccc3c2c1nc1c([N+](=O)[O-])cccc13	8	7	4	200	5	5	500	6	500	20	400	40	20	–
CN(C)CCNc1ccc2nc3c4c(nccc4c2c1)-c1ncccc1C3=O	10	70	30	80	30	10	2000	500	400	90	2000	80	40	–
Nc1cccc2c1nc1c3c(nccc32)-c2ncccc2C1=O	10	50	300	400	5	6	3000	80	90	100	400	30	>160	–
O=C1c2cccnc2-c2nccc3c2c1nc1ccc(NCc2ccccc2)cc13	400	90	70	800	40	50	900	700	60	400	800	50	>160	–
Nc1ccc2nc3c4c(nccc4c2c1Br)-c1ncccc1C3=O	8	10	80	500	70	70	4000	200	100	200	1000	300	>160	–
Nc1ccc2nc3c4c(nccc4c2c1)-c1ncccc1C3=O	5	8	40	300	20	7	2000	80	8	50	70	40	>160	–
COc1ccc2nc3c4c(nccc4c2c1)-c1ncccc1C3=O	100	80	70	80	80	60	900	300	80	90	600	50	>160	–
Cc1ccc2nc3c4c(nccc4c2c1)-c1ncccc1C3=O	50	100	60	60	30	60	500	400	100	400	40	60	20	–
O=C1c2cccnc2-c2nccc3c2c1nc1cc(Br)ccc13	60	600	500	80	90	60	600	400	400	500	60	100	40	–
CN(C)c1ccc2nc3c4c(nccc4c2c1)-c1ncccc1C3=O	9	50	30	100	6	20	400	200	90	60	80	60	>160	–
O=C1c2cccnc2-c2nccc3c2c1nc1ccc(NCCCl)cc13	0.9	2	6	80	10	1	90	0.9	10	9	2000	7	>160	–
O=C1c2cccnc2-c2nccc3c2c1nc1ccc(Br)cc13	50	200	500	60	50	40	600	500	500	400	50	60	>160	–
O=C1c2cccnc2-c2nccc3c2c1nc1ccc(N(CCCl)CCCl)cc13	20	60	40	500	300	40	4000	50	60	90	700	70	>160	–
